Test [1] relates to HOS. Description: Viability of HOS cells at 100 uM. Format: functional, Homo sapiens. In a few lines:
(§1)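 Cells grown in DMEM with 10% FCS and 4 mM glutamine at 37 °C, plated in 96-well format, preincubated 12 h, then exposed 72 h. Live cells measured by Calcein AM (1 h) fluorescence at 485/538 nm; % viable cells given at 100 µM compound.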

Test [2] has as its system K562. Description: Viability of K562 cells at 100 uM. The test is classed as functional, Homo sapiens. An outline of the steps: as §1
In test [3] the target is Cyclin-dependent kinase 4/cyclin D1 (Homo sapiens, UniProt P11802). Description: Inhibition of CDK4/Cyclin D1 in presence of 100 uM ATP. Format: protein-complex assay.
Sequence of Cyclin-dependent kinase 4/cyclin D1 (P11802 whole entry): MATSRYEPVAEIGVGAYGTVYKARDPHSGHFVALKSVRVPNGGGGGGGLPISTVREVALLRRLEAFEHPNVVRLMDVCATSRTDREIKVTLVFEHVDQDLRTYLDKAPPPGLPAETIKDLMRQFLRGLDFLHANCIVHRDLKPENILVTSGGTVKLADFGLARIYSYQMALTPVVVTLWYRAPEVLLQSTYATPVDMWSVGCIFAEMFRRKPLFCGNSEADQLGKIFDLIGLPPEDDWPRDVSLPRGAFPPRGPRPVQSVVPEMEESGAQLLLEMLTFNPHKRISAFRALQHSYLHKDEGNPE
Sequence of Cyclin-dependent kinase 4/cyclin D1 (P24385 whole entry, further chain): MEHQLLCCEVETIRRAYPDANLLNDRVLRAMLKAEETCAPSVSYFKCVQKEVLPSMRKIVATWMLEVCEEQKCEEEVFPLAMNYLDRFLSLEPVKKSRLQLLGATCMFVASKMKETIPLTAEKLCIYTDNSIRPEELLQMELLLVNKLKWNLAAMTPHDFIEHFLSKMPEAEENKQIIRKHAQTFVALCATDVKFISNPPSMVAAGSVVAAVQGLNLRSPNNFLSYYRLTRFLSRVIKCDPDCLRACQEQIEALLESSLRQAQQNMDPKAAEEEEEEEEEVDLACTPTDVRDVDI
Test [4] has as its target T1, Cyclin-dependent kinase 2/cyclin E (Homo sapiens, UniProt P24941). Description: Inhibition of CDK2/Cyclin E in presence of 100 uM ATP. Format: protein-complex assay.
The test system of test [5] is G-361. Description: Antiproliferative activity against G361 cell line. Format: functional, cell-based. The conditions noted are these: Homo sapiens. In a few lines:
(§2)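 Cells grown in DMEM with 10% FCS, glutamine and penicillin/streptomycin at 37 °C, seeded in 96-well plates and preincubated 12 h. Compounds were added in 6-fold dilutions (1-100 µM) for 72 h. IC50 taken from dose-response curves.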

Test [6] has as its system HOS. Description: Antiproliferative activity against HOS cell line. The test is classed as functional, cell-based. Conditions: Homo sapiens. In a few lines: as §2
In test [7] the test system is K562. Description: Antiproliferative activity against K562 cell line. The test is classed as functional, cell-based. The conditions noted are these: Homo sapiens. In a few lines: as §2
In test [8] the target is CDK9/cyclin T1 (Homo sapiens, UniProt P50750). In words: Inhibition of CDK9/Cyclin T1 in presence of 100 uM ATP. Format: protein-complex assay.
Sequence of CDK9/cyclin T1 (O60563 whole entry): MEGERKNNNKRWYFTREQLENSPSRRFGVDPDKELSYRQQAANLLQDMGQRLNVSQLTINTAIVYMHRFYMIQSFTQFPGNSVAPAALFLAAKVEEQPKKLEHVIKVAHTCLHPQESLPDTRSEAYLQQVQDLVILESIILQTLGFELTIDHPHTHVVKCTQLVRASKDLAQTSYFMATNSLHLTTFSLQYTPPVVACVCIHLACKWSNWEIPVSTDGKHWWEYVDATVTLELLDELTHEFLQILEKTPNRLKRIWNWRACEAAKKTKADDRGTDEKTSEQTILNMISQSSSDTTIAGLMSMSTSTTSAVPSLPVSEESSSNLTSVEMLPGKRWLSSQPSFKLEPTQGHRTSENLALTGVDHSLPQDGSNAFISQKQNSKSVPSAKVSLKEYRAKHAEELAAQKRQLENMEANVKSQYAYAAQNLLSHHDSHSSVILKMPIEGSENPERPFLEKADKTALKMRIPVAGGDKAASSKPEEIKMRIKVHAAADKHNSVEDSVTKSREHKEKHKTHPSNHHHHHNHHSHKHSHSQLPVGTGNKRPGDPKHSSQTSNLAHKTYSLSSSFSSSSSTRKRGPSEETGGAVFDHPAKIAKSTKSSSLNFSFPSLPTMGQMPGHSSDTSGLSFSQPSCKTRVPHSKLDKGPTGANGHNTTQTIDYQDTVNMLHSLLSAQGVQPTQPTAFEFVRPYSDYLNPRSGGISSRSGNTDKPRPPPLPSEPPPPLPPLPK
Sequence of CDK9/cyclin T1 (P50750 whole entry): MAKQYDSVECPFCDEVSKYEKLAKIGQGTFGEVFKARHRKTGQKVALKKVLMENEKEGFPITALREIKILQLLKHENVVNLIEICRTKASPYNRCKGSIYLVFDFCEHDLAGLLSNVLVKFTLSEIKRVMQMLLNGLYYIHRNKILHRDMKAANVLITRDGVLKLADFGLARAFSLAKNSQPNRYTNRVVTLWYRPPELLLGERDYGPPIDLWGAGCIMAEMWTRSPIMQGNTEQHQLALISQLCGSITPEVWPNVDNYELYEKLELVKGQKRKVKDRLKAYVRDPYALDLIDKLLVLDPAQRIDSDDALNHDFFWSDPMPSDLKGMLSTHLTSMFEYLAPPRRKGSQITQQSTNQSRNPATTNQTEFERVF
The subject of test [9] is MCF7. Description: Viability of MCF7 cells at 100 uM. The test is classed as functional, Homo sapiens. An outline of the steps:
as §1

The target of test [10] is Cyclin-dependent kinase 1/cyclin B (Homo sapiens, UniProt P06493). In words: Inhibition of CDK1/Cyclin B in presence of 100 uM ATP. The test is classed as protein-complex assay.
For test [11], the system named is G-361. In words: Viability of G361 cells at 100 uM. Format: functional, Homo sapiens. In a few lines: as §1
The target in test [12] is T1, Cyclin-dependent kinase 2/cyclin E. Description: Inhibition of CDK2/Cyclin E in presence of 15 uM ATP. Format: protein-complex assay.
For test [13], the system named is MCF7. In words: Antiproliferative activity against MCF7 cell line. The test is classed as functional, cell-based. The conditions noted are these: Homo sapiens. In a few lines: as §2
The target of test [14] is Cyclin-dependent kinase 2/cyclin A (Homo sapiens, UniProt P24941). Description: Inhibition of CDK2/Cyclin A in presence of 100 uM ATP. Format: protein-complex assay.
Test [15] deals with Cyclin-dependent kinase 7/ cyclin H (Homo sapiens, UniProt P50613). In words: Inhibition of CDK7/Cyclin H in presence of 100 uM ATP. The test is classed as protein-complex assay.
Sequence of Cyclin-dependent kinase 7/ cyclin H (P51946 whole entry): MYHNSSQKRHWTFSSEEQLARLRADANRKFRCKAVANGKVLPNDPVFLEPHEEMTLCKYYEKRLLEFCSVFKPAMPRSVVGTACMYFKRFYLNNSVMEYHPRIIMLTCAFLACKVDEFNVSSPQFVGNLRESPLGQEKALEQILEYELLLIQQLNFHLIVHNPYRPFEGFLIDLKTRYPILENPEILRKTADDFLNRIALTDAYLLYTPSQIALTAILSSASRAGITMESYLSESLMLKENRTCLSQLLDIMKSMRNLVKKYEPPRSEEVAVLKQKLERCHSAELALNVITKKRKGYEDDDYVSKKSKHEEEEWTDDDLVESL
Sequence of Cyclin-dependent kinase 7/ cyclin H (P50613 whole entry): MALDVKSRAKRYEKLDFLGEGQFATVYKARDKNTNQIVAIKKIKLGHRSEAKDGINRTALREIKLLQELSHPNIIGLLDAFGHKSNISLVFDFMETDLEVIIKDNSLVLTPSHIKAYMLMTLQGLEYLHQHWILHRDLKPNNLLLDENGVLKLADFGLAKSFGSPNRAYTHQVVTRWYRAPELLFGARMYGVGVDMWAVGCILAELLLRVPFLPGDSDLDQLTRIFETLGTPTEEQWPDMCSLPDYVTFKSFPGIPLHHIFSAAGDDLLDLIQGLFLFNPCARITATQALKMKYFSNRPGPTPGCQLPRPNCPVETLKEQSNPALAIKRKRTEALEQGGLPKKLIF

Bounds are passed on as bounds.

Turning to `Nc1n[nH]c(N)c1/N=N/c1ccccc1[N+](=O)[O-]`, the Activity was determined as 57% in test [1], 48% in test [2], 62% in [9] and 58% in test [11]. For the same compound, the IC50 is 16 µM in test [3]; 22 µM in [4]; more than 100 µM in test [5]; more than 100 µM in test [6]; 100 µM in test [7]; 5.6 µM in test [8]. Moreover, the IC50 was 42 µM in [10]; 6.1 µM in [12]; more than 100 µM in [13]; 88 µM in test [14]; 77 µM in test [15].

As to `Nc1n[nH]c(N)c1/N=N/c1cccc2c1CCCC2`, the Activity came out at 32% in test [1], 26% in [2], 39% in test [9] and 27% in test [11]. For the same compound, the IC50 came out at 77 µM in test [5]; 92 µM in test [6]; 55 µM in test [7]; 15 µM in test [12]; 81 µM in test [13].

As for `Nc1n[nH]c(N)c1/N=N/c1ccccc1O`, the Activity is 84% in [1], 72% in test [2], 72% in test [9] and 74% in test [11]. Besides, the IC50 was more than 100 µM in [5]; more than 100 µM in [6]; more than 100 µM in test [7]; 2.5 µM in [12]; more than 100 µM in test [13].

Take `Nc1n[nH]c(N)c1/N=N/c1cccc([N+](=O)[O-])c1`: the Activity is listed as 95% in [1], 28% in [2], 44% in test [9] and 69% in test [11]. The IC50 in test [3] is 70 µM; in [4], 68 µM; in [5], more than 100 µM; in test [6], more than 100 µM; in [7], 79 µM; in test [8], 12.4 µM. Besides, the concentration for half-maximal inhibition (IC50) is more than 100 µM in [10]; 23 µM in [12]; 65 µM in test [13]; more than 100 µM in test [14]; more than 100 µM in [15].

Take `Nc1n[nH]c(N)c1/N=N/c1cccc2ccccc12`: the Activity in test [1] is recorded as 79%; in [2] it was 7.7%; in test [9] it was 56%; in test [11], 55%. Moreover, the IC50 is more than 100 µM in test [5]; more than 100 µM in test [6]; 50 µM in test [7]; 10 µM in test [12]; more than 100 µM in test [13].

For the compound `Nc1n[nH]c(N)c1/N=N/c1ccccc1C(=O)O`, the Activity is on record as 91% in test [1], 89% in test [2], 97% in [9] and 96% in [11]. Besides, the IC50 was more than 100 µM in [5]; more than 100 µM in test [6]; more than 100 µM in test [7]; 92 µM in test [12]; more than 100 µM in [13].

As to `Nc1n[nH]c(N)c1/N=N/c1ccccc1CO`, the Activity in test [1] stood at 87%; in test [2], 86%; in test [9], 51%; in [11] it was 84%. The IC50 is more than 100 µM in test [3]; 77 µM in test [4]; more than 100 µM in [5]; more than 100 µM in [6]; more than 100 µM in test [7]; 26 µM in test [8]. Besides, the half-maximal inhibitory concentration (IC50) in test [10] is more than 100 µM; in test [12], 17 µM; in [13] it was more than 100 µM; in [14], more than 100 µM; in test [15] it was more than 100 µM.

On to `Nc1n[nH]c(N)c1/N=N/c1ccc([N+](=O)[O-])cc1`, for which the Activity in test [1] is recorded as 80%; in test [2], 25%; in test [9], 60%; in test [11], 61%. The IC50 in test [5] was more than 100 µM; in test [6], more than 100 µM; in [7], 71 µM; in test [12] it was 40 µM; in [13], more than 100 µM.

In the case of `Nc1n[nH]c(N)c1/N=N/c1cccc(C(=O)O)c1`, the Activity in test [1] is 94%; in test [2], 84%; in test [9], 102%; in [11], 93%. Further, the IC50 in [5] is more than 100 µM; in test [6] it was more than 100 µM; in test [7], more than 100 µM; in test [12], 28 µM; in test [13], more than 100 µM.

As to `Nc1n[nH]c(N)c1/N=N/c1cccc(O)c1`, the Activity is 83% in test [1], 53% in [2], 71% in test [9] and 70% in test [11]. For the same compound, the IC50 in [3] was 56 µM; in test [4], 51 µM; in [5], more than 100 µM; in test [6], more than 100 µM; in test [7], more than 100 µM; in test [8], 1.5 µM. For the same compound, the 50% inhibitory concentration (IC50) in test [10] was more than 100 µM; in test [12], 6 µM; in test [13], more than 100 µM; in test [14] it was more than 100 µM; in test [15], 82 µM.

Regarding `Nc1n[nH]c(N)c1/N=N/c1ccc(C(=O)O)cc1`, the Activity amounted to 92% in test [1], 96% in test [2], 97% in test [9] and 86% in test [11]. Also, the 50% inhibitory concentration (IC50) in test [5], in [6], in test [7], in [12] and in test [13] was more than 100 µM throughout.

In the case of `Nc1n[nH]c(N)c1/N=N/c1ccccc1`, the Activity in test [1] amounted to 83%; in test [2] it was 90%; in test [9] it was 74%; in [11], 75%. Further, the half-maximal inhibitory concentration (IC50) was more than 100 µM in test [3]; 100 µM in [4]; more than 100 µM in test [5]; more than 100 µM in test [6]; more than 100 µM in test [7]; 15 µM in [8]. For the same compound, the IC50 in test [10] was more than 100 µM; in [12], 22 µM; in test [13], more than 100 µM; in [14] it was more than 100 µM; in test [15] it was more than 100 µM.

The record behind these values is ChEMBL document CHEMBL1137343, “4-arylazo-3,5-diamino-1H-pyrazole CDK inhibitors: SAR study, crystal structure in complex with CDK2, selectivity, and cellular effects” (J Med Chem, 2006).
